High-throughput results deposited in PubChem BioAssay by Sanford-Burnham Center for Chemical Genomics.
STEP inh: inhibitors of human striatal-enriched phosphatase STEP; AID 588621; hit rate 0.25% among 360,000; recombinant STEP, OMFP fluorogenic substrate, fluorescence; P54829; inhibition, % at 20 µM;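 active = inhibition at 20 µM, scaled per plate between control wells, above about 37%, limit read from the data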;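 also: 0% = DMSO with enzyme and substrate and 100% = substrate only without enzyme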
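System: STEP phosphatase, cell-free reaction; Buffer or medium: Bis-Tris pH 6.0 buffer with DTT, detergent; Incubation: 20 min at room temperature, dark; Measured by: fluorescence, 480/540 nm.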
DNMT1 block: blocks human DNA methyltransferase DNMT1 | DNMT1 molecular beacon, Hinp1I cleavage, fluorescence | inhibition (reported as % activation of signal), % at 10 µM | hit rate 0.83% among 360,000; in the data active = inhibition above about 50%
Scp-1 inhibitor: blocks human Scp-1 phosphatase activity. hit rate 0.88% among 340,000. inhibition, % at 20 µM. Recombinant Scp1, phosphopeptide, malachite green phosphate absorbance. Q9GZU7;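 active = inhibition above about 50% at 20 µM, limit read from the data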;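 also: plate controls were DMSO wells with enzyme for no effect and wells lacking enzyme for full effect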
Target sequence (Q9GZU7 76-261 limits assumed): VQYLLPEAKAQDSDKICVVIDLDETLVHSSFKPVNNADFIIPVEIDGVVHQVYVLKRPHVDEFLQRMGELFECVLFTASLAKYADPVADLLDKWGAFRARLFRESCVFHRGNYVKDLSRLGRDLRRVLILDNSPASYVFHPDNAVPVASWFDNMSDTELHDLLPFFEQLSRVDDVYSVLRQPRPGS
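Test system – truncated SCP-1 phosphatase (76-261aa) · Reagent – Phosphorylated 17-residue peptide substrate · Incubation – 45 min room-temperature reaction, 5 min colour, 30 min stabiliser · Detection – colorimetric phosphate reagent with accelerator and stabiliser, absorbance at 630 nm · Measure – % inhibition at 20 µM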
SUMO1-SIM PPI: modulators of human SUMO1-mediated protein-protein interactions | P63165 | SUMO1 binding to a labelled peptide, TR-FRET, 1 h | inhibition, % at 20 µM | hit rate 0.33% among 360,000 | AID 602429; in the data active = inhibition above about 37%
Target sequence (P63165 whole entry, looked up): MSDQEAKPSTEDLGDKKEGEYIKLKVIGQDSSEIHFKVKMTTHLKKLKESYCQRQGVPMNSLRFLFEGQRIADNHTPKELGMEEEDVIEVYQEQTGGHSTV
LMPTP block: LMPTP (human) inhibition; recombinant LMPTP-A, OMFP fluorogenic substrate, fluorescence intensity; inhibition, % at 20 µM; hit rate 0.22% among 360,000; AID 651560;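 active = compounds that cut the enzyme signal by at least half of the control window in the single-dose screen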;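 also: plate controls were DMSO wells with enzyme plus substrate for no effect and substrate without enzyme for full effect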
Target sequence (P24666 whole entry, looked up): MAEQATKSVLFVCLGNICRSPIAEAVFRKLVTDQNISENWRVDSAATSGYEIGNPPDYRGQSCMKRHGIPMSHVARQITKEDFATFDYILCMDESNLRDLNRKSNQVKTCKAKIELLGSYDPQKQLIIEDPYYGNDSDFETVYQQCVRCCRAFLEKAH
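Test system – LMPTP-A enzyme · Amount – LMPTP-A at 0.625 nM final in the reaction · Buffer or medium – Bis-Tris pH 6.0, DTT, detergent · Reagent – OMFP 400 µM · Doses – single 20 µM dose · Schedule – reaction 50 min, room temperature, dark · Detection – fluorescence intensity of OMFP turnover product · Evaluation – percent inhibition versus substrate-only and uninhibited controls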
DNMT1 interf DR: shows spectral interference in the DNMT1 beacon assay. IC50, µM. 200 tested, under 10 active. shares compounds with DNMT1 block. molecular beacon fluorescence, spectral interference counter-screen; call rule not given here
DNMT1 inh conf: confirmation of human DNMT1 inhibitors. shares compounds with DNMT1 block. DNMT1 molecular beacon HinP1I cleavage, fluorescence. inhibition, % at 10 µM. hit rate 8% among 2,300;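 active = average inhibition of at least 30% in the single-concentration confirmation test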
Beacon interf: shows spectral interference in the DNMT1 beacon assay. shares compounds with DNMT1 block. hit rate 1% among 2,300. DNMT1 molecular beacon spectral interference counterscreen, fluorescence 485/520. activation (fluorescence interference), % at 10 µM;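 active = activation of at least 30% at 10 µM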;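 also: DNMT1 catalytic domain with a HinP1I cleavage step and a FAM/dabcyl DNA beacon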
Starred values were filed as active, the others as inactive; x = no result shown; ! = not active in a repeat. The list is not random: actives were taken first. Their share in the collection is about 1.7%.

SMILES | STEP inh | DNMT1 block | Scp-1 inhibitor | SUMO1-SIM PPI | LMPTP block | DNMT1 inh conf | Beacon interf | others
CC(=O)N(CN1C(=O)c2ccccc2C1=O)c1ccc2c(c1)oc1ccccc12 | -1 | 79* | -4 | -11 | 0 | 2 | 2
COc1ccccc1Nc1c([N+](=O)[O-])cc(C)cc1[N+](=O)[O-] | 5 | 1 | -5 | -32 | 3 | x | x
COc1ccc(O)c(/C=N/NC(=S)Nc2cccc(S(=O)(=O)N(C)C)c2)c1 | 2 | -13 | -17 | 6 | 1 | x | x
Cc1cc(/C=C2\SC(=S)N(Cc3ccco3)C2=O)c(C)n1-c1cccnc1 | 5 | -8 | -4 | -17 | 6 | x | x
O=c1nc(Nc2ccc(Br)cc2)sc2ccc([N+](=O)[O-])cc12 | 5 | 54* | 40 | -54 | 45 | 1 | -3
CCN(C(=O)COC(=O)c1nccnc1N)c1cccc2ccccc12 | -3 | 61* | -12 | -17 | -1 | 3 | 3
CCCn1c(N)c(C(=O)CSc2nnc(Cc3cccs3)n2C2CC2)c(=O)n(C)c1=O | 6 | 0 | -3 | 10 | 0 | x | x
CCOc1cc2[nH]c(=S)n(CCC(=O)NCc3ccc(OC)cc3)c(=O)c2cc1OCC | 4 | 59* | -7 | 6 | 1 | -3 | -10
CCOc1cc(C(C(=O)NCC2CCCO2)N(C(=O)Cn2nnc3ccccc32)c2ccccc2C(C)=O)ccc1O (stereo unspecified) | -4 | 4 | -7 | 2 | -1 | x | x
O=C(O)C(c1ccccc1)N1C(=O)/C(=C\c2ccc(-c3ccc(Br)cc3)o2)SC1=S (stereo unspecified) | 11 | 93* | 20 | 91* | 65* | 93* | -2 | DNMT1 interf DR=47*
CSc1ccc(S(=O)(=O)NCC(=O)OCC(=O)N(C)CC(=O)Nc2ccc(F)cc2)cc1[N+](=O)[O-] | -1 | -2 | -3 | -30 | 1 | x | x
CCOc1ccc(NC(=O)CN(C)C(=O)c2cc3c(s2)CCC3)cc1OCC | 5 | 94* | x | 16 | 17 | 15 | -2
CC(C)CN(C(=O)COC(=O)C(C)N1C(=O)c2ccccc2C1=O)c1c(N)n(Cc2ccccc2)c(=O)[nH]c1=O (stereo unspecified) | 1 | -1 | 32 | -2 | -1 | x | x
Cc1cccc(NC(=O)NCc2ccc3c(c2)cc(C)n3C)c1 | -2 | 57* | -6 | -45 | 5 | 0 | 1
CS/C(=N\S(=O)(=O)c1cccs1)Nc1ccc(N2CCOCC2)cc1 | 0 | 83*! | -5 | 4 | 0 | 2 | 2
COc1ccc(-c2cc(=O)oc3c(C)c(OC(=O)c4cccs4)ccc23)cc1 | 1 | 60* | 1 | 1 | 2 | 3 | -9
CC1(OC(=O)C2CCCC2)C(=O)C=C2C=C(c3ccsc3)N(Cc3ccco3)C=C2C1=O (stereo unspecified) | 1 | 62* | 7 | -3 | 5 | -1 | -1
Cc1cc2nc(-c3ccc(NC(=O)C(C)C)cc3)oc2cc1C | -4 | 63* | -7 | -1 | 0 | 4 | 1
COc1cc(Oc2ccccc2)nc(N)n1 | -4 | -8 | 12 | 3 | 0 | x | x
Cc1cc(C(=O)N/N=C/c2ccc(-c3ccc(C)c(Cl)c3)o2)n[nH]1 | 0 | 38 | 11 | -3 | 5 | x | x
O=C(Nc1ccc(N2CCCC2)cc1)c1ccccc1F | 2 | 72* | -4 | -1 | 43 | 4 | 10
COC(=O)c1cc(Cl)ccc1NCC(N)c1ccccc1 (stereo unspecified) | 2 | -11 | x | -5 | -1 | x | x
Cc1ccc2oc(-c3ccc(C)c(NC(=S)NC(=O)c4cccs4)c3)nc2c1 | 2 | 51* | -2 | 2 | 0 | 0 | -2
O=C(CCc1nc2ccccc2c(=O)[nH]1)Nc1nnc(SCc2ccccc2)s1 | 1 | 67* | 5 | 9 | 4 | 0 | -6
Cc1[nH]n(-c2ncc(-c3ccc(Cl)cc3)s2)c(=O)c1C(c1ccc(Cl)cc1)C(C#N)C#N (stereo unspecified) | 1 | 83* | 8 | 16 | 6 | 8 | 0
SMILES | STEP inh | DNMT1 block | Scp-1 inhibitor | SUMO1-SIM PPI | LMPTP block | DNMT1 inh conf | Beacon interf | others
Cc1ccsc1-c1cc2nc(Nc3ccc(F)cc3)n(C)c(=O)c2s1 | -2 | -7 | x | -4 | 3 | x | x
NC(=O)c1sc2nc(-c3ccco3)ccc2c1N | 10 | 98* | 4 | 37 | 13 | 5 | 5
Cc1cccc(C)c1NC(=O)C1(C)CCC(=O)N1c1cc(C(C)(C)C)nn1C (stereo unspecified) | 0 | 6 | x | 0 | -1 | x | x
COCCCn1c(C(=O)Nc2ccc3c(c2)OCO3)cc2c(=O)n3cccc(C)c3nc21 | 6 | 83* | x | 31 | 17 | 1 | -8
CCOc1ccc(-c2nnc3sc(COc4ccc(Cl)cc4)nn23)cc1 | 1 | 58* | -3 | -2 | 11 | 11 | 2
O=C(COC(=O)Cc1ccsc1)Nc1ccc(Cl)c(S(=O)(=O)N2CCOCC2)c1 | -2 | 77* | -5 | -2 | 0 | 1 | 3
N#Cc1cc2c(nc1SCC(=O)Nc1sc3c(c1C#N)CCC3)CCC2 | -1 | 6 | 6 | -1 | 1 | x | x
O=C(COC(=O)CNC(=O)c1cccc(OC(F)F)c1)NCc1ccc2c(c1)OCO2 | -3 | -1 | -6 | -3 | -1 | x | x
COc1ccc(-c2nc3c(C(=O)NCCN(C)C)cccc3c3ccccc23)cc1 | 1 | 59* | 10 | -30 | -1 | 22 | -1
COc1ccc(/C=N/NC(=O)c2cccc([N+](=O)[O-])c2)c2ccccc12 | 3 | 51* | -4 | 3 | -1 | 0 | -3
COc1ccc(CN(C)CC(=O)Nc2ccc(Cl)cc2C(F)(F)F)c(OC)c1 | 0 | 4 | -7 | -2 | 0 | x | x
CCCCNC(=O)C1c2ccccc2OCC(=O)N1CCOC (stereo unspecified) | x | x | x | 1 | -2 | x | x
COc1ccc(S(=O)(=O)Nc2ccc3c(c2)C(=O)N([C@H](C)CO)C[C@H](C)[C@@H](CN(C)S(=O)(=O)c2c(C)noc2C)O3)cc1 | 0 | -1 | -6 | 5 | 2 | x | x
O=C(NCc1ccco1)C1C(=O)Nc2ccccc2C(=O)N1C1CCCCC1 (stereo unspecified) | x | x | x | -2 | -1 | x | x
O=C(NCc1ccc(Cl)cc1)C1CCC(=O)N(C2CCCCCC2)C1 (stereo unspecified) | -3 | 1 | -2 | 1 | -1 | x | x
